Assay results taken from ChEMBL document CHEMBL1152334, “Quassinoid inhibition of AP-1 function does not correlate with cytotoxicity or protein synthesis inhibition” (J Nat Prod, 2009).
Activity calls are given as the source filed them. The calls are words filed in the database; no cut-off is given here.

Experiments:
[1] = Growth inhibition of human NCI60 cells; assay type: functional; conditions: Homo sapiens, NCI60
[2] = biological target: Signal transducer and activator of transcription 3 (Homo sapiens) (UniProt P40763); experiment: Inhibition of TPA-induced phosphorylation at Tyr705 of Stat3 in HEK293 whole cell extract at 20.4 uM treated 1 hr before TPA stimulation measured after 18 hrs by immunoblot analysis; assay type: cell-based
Outline: (§1)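 HEK293 cells were exposed to compound or DMSO for 1 h, then induced with TPA 10 ng/mL for 18 h. Cells were lysed in RIPA buffer (10 mM Tris-HCl pH 7.5, 1 mM EDTA, 0.1% SDS, 0.1% deoxycholate, protease inhibitor). Whole-cell extracts were immunoblotted for phospho-IκB-α and phospho-Stat3 (Tyr705), with tubulin as loading control.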

HeLa = experiment: Inhibition of protein synthesis in human HeLa cells assessed as [35S]methionine incorporation into protein treated for 45 mins before [35S]methionine addition by Whatman paper analysis; assay type: functional, cell-based
[3] = biological target: Signal transducer and activator of transcription 3 (Homo sapiens) (UniProt P40763); experiment: Inhibition of TPA-induced phosphorylation at Tyr705 of Stat3 in HEK293 whole cell extract at 15.8 uM treated 1 hr before TPA stimulation measured after 18 hrs by immunoblot analysis; assay type: cell-based; outline: as §1
[4] = biological target: Signal transducer and activator of transcription 3 (Homo sapiens) (UniProt P40763); experiment: Inhibition of TPA-induced phosphorylation at Tyr705 of Stat3 in HEK293 whole cell extract at 71.3 uM treated 1 hr before TPA stimulation measured after 18 hrs by immunoblot analysis; assay type: cell-based; outline: as §1
[5] = biological target: Signal transducer and activator of transcription 3 (Homo sapiens) (UniProt P40763); experiment: Inhibition of TPA-induced phosphorylation at Tyr705 of Stat3 in HEK293 whole cell extract at 35.5 uM treated 1 hr before TPA stimulation measured after 18 hrs by immunoblot analysis; outline: as §1
HEK293 = experiment: Inhibition of TPA-induced NF-kappaB transfected in HEK293 cells treated 1 hr before TPA stimulation measured after 18 hrs by luciferase reporter gene assay; assay type: cell-based
Outline: (§2)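 HEK293 cells were grown in DMEM with 10% FBS at 37 °C and 5% CO2. They were transiently transfected with a luciferase reporter (0.1 µg/well); reporters were AP-1 (four TRE consensus copies from GCN4), NF-κB (five responsive-element copies) or SRE. After 24 h, medium went to DMEM with 0.2% FBS. Cells were pretreated 1 h with compound or DMSO, then given TPA 10 ng/mL for 18 h. Firefly luciferase was read from passive-lysis lysates, TPA alone = 100%, in quadruplicate.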

[6] = biological target: Signal transducer and activator of transcription 3 (Homo sapiens) (UniProt P40763); experiment: Inhibition of TPA-induced phosphorylation at Tyr705 of Stat3 in HEK293 whole cell extract at 40.8 uM treated 1 hr before TPA stimulation measured after 18 hrs by immunoblot analysis; assay type: cell-based; outline: as §1
[7] = Inhibition of protein synthesis in cell-free extract of mouse Krebs2 cells by SDS-PAGE; assay type: functional
[8] = biological target: T1, Inhibitor of nuclear factor kappa-B kinase subunit alpha (Homo sapiens) (UniProt O15111); experiment: Inhibition of TPA-induced IkappaBalpha phosphorylation in HEK293 whole cell extract at 71.3 uM treated 1 hr before TPA stimulation measured after 18 hrs by immunoblot analysis; assay type: cell-based; outline: as §1
T1 sequence (whole entry): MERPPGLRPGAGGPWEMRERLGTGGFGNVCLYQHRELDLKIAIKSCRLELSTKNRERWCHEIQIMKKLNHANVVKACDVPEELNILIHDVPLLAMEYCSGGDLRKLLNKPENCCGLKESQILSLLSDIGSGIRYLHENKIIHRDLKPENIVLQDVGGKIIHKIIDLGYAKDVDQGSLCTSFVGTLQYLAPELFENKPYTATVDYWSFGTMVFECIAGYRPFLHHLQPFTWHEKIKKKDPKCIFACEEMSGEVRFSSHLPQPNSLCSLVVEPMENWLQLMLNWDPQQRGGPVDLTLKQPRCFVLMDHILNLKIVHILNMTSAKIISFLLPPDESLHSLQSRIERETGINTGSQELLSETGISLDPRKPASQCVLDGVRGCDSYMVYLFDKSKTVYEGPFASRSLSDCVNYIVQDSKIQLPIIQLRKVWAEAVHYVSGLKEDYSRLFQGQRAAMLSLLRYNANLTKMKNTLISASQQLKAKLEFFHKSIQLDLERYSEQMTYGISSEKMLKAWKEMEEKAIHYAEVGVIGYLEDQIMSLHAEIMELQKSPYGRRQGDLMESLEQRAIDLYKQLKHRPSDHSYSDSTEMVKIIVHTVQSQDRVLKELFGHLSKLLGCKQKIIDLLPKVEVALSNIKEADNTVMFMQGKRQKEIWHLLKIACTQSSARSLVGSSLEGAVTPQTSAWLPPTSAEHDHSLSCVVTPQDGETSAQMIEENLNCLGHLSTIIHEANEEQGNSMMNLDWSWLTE

[9] = biological target: Signal transducer and activator of transcription 3 (Homo sapiens) (UniProt P40763); experiment: Inhibition of TPA-induced phosphorylation at Tyr705 of Stat3 in HEK293 whole cell extract at 31.6 uM treated 1 hr before TPA stimulation measured after 18 hrs by immunoblot analysis; assay type: cell-based; outline: as §1
[10] = biological target: T1, Inhibitor of nuclear factor kappa-B kinase subunit alpha (Homo sapiens); experiment: Inhibition of TPA-induced IkappaBalpha phosphorylation in HEK293 whole cell extract at 35.5 uM treated 1 hr before TPA stimulation measured after 18 hrs by immunoblot analysis; outline: as §1
Nucleic Acid = experiment: Inhibition of TPA-induced SRE transfected in HEK293 cells treated 1 hr before TPA stimulation measured after 18 hrs by luciferase reporter gene assay; assay type: cell-based; outline: as §2
[11] = biological target: T1, Inhibitor of nuclear factor kappa-B kinase subunit alpha (Homo sapiens); experiment: Inhibition of TPA-induced IkappaBalpha phosphorylation in HEK293 whole cell extract at 31.6 uM treated 1 hr before TPA stimulation measured after 18 hrs by immunoblot analysis; assay type: cell-based; outline: as §1
[12] = biological target: T1, Inhibitor of nuclear factor kappa-B kinase subunit alpha (Homo sapiens); experiment: Inhibition of TPA-induced IkappaBalpha phosphorylation in HEK293 whole cell extract at 15.8 uM treated 1 hr before TPA stimulation measured after 18 hrs by immunoblot analysis; assay type: cell-based; outline: as §1
[13] = Growth inhibition of human AP-1 beta-lactamase reporter screening assay cells at 1 uM; conditions: AP-1 reporter cells
[14] = biological target: T1, Inhibitor of nuclear factor kappa-B kinase subunit alpha (Homo sapiens); experiment: Inhibition of TPA-induced IkappaBalpha phosphorylation in HEK293 whole cell extract at 20.4 uM treated 1 hr before TPA stimulation measured after 18 hrs by immunoblot analysis; assay type: cell-based
Outline: (§3)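 HEK293 cells grown in DMEM with 10% FBS at 37 °C and 5% CO2. Cells were pretreated with quassinoid or DMSO for 1 h, then stimulated with TPA (10 ng/mL) for 18 h. Whole-cell extracts were made in RIPA buffer (10 mM Tris-HCl pH 7.5, 1 mM EDTA, 0.1% SDS, 0.1% deoxycholate, protease inhibitor). Immunoblots were probed for phospho-IκB-α, with tubulin as loading control.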

[15] = biological target: T1, Inhibitor of nuclear factor kappa-B kinase subunit alpha (Homo sapiens); experiment: Inhibition of TPA-induced IkappaBalpha phosphorylation in HEK293 whole cell extract at 40.8 uM treated 1 hr before TPA stimulation measured after 18 hrs by immunoblot analysis; assay type: cell-based; outline: as §3

Chain of Signal transducer and activator of transcription 3 (Homo sapiens) (P40763 whole entry): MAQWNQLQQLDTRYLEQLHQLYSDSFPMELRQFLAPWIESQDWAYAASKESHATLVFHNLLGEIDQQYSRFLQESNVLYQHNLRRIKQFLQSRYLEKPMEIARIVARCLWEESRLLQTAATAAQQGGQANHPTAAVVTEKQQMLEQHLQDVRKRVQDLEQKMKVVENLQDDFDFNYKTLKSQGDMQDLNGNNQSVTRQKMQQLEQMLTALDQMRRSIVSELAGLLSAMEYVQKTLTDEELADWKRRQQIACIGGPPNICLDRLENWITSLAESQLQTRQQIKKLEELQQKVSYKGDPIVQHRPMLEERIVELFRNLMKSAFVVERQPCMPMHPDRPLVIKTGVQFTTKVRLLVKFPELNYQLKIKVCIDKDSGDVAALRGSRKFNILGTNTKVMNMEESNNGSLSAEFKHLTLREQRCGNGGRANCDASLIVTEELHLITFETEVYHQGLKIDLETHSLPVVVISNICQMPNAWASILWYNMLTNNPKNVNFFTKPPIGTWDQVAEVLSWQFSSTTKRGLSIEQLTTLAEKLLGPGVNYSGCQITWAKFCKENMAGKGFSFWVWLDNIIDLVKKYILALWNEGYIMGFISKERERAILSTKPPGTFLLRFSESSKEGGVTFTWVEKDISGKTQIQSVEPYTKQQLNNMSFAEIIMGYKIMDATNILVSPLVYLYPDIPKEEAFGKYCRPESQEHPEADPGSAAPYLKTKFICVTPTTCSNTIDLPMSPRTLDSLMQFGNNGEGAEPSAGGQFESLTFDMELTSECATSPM

inhibition [2]	IC50 (HeLa) [µM]	inhibition [3]	inhibition [4]	inhibition [5]	inhibition [6]	IC50 [7] [µM]	inhibition [8]	inhibition [9]	inhibition [10]	inhibition [11]	inhibition [12]	SMILES	GI50 [1] [µM]	inhibition (HEK293)	inhibition (Nucleic Acid)	inhibition at 1 µM [13] [%]	inhibition [14]	inhibition [15]
inactive	0.67	inactive	inactive	inactive	inactive	0.91	Active	inactive	Active	–	–	CC(C)=CC(=O)O[C@@H]1[C@H]2C(C)=C[C@H](O)[C@@H](O)[C@]2(C)[C@H]2[C@]3(O)OC[C@@]24[C@@H]1OC(=O)C[C@H]4[C@@H](C)[C@H]3O	0.26	Dose-dependent effect	Dose-dependent effect	–	–	–
inactive	0.0034	inactive	inactive	inactive	inactive	0.42	–	inactive	–	Active	Active	CCC(C)C(=O)O[C@H]1C(=O)O[C@@H]2C[C@H]3C(C)=CC(=O)[C@@H](O)[C@]3(C)[C@H]3[C@]4(O)OC[C@]32[C@@H]1[C@@H](C)[C@H]4O (some centres not stated) [AILANTHINONE]	31	Dose-dependent effect	Dose-dependent effect	< 25	–	–

SMILES	inhibition [2]	IC50 (HeLa) [µM]	inhibition [3]	inhibition [4]	inhibition [5]	inhibition [6]	IC50 [7] [µM]	inhibition [8]	inhibition [9]	inhibition [10]	inhibition [11]	inhibition [12]	GI50 [1] [µM]	inhibition (HEK293)	inhibition (Nucleic Acid)	inhibition at 1 µM [13] [%]	inhibition [14]	inhibition [15]
CC[C@](C)(O)C(=O)O[C@H]1C(=O)O[C@@H]2C[C@H]3C(C)=CC(=O)[C@@H](O)[C@]3(C)[C@H]3[C@@]4(O)OC[C@]32[C@@H]1[C@@H](C)[C@H]4O (stereo in doubt; 4)	inactive	–	inactive	inactive	inactive	inactive	–	–	inactive	–	–	–	–	Dose-dependent effect	Dose-dependent effect	–	Active	Active
